Laboratory results: paper PMC4353699 (Journal of medicinal chemistry, 2014)

How the values were obtained:
MRSA (USA300) = experiment: Time-kill assay; format: cell-based, Staphylococcus aureus; settings: for bactericidal effect in time-kill assay / time to eliminate MRSA (CFU to zero): 3.0 × MIC
in vitro = settings: human, Caco-2
[1] = Metabolic stability in human liver microsomes; format: in vitro ADME; settings: without NADPH
[2] = tested on: 18 different strains of MRSA and VRSA; experiment: MIC, summary over the strain panel; format: cell-based, Staphylococcus aureus
In short: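 Panel of 18 clinical isolates of MRSA and VRSA, with MRSA strains supplied by the NARSA repository. It includes linezolid-resistant MRSA NRS119 and multidrug-resistant VRSA, USA100, USA200 and USA500. MIC is the minimum concentration of test compound that inhibits bacterial growth.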

Caco-2 cells = experiment: Caco-2 permeability assay; settings: Caco-2, apical to basolateral, 10 μM

| Structure (SMILES) | bactericidal effect in time-kill assay (MRSA (USA300)) | time to eliminate MRSA (CFU to zero) (MRSA (USA300)) | also measured |
| --- | --- | --- | --- |
| C/C(=N\NC(=N)N)c1sc(-c2ccc(C3CCCCC3)cc2)nc1C [compound 8, 2-{1-[2-(4-Cyclohexylphenyl)-4-methylthiazol-5-yl]ethylidene}hydrazinecarboximidamide] | bactericidal | six hours | – |
| CNC(=C[N+](=O)[O-])NCCSCc1ccc(CN(C)C)o1 [ranitidine] | – | – | Papp A→B at 2 h, 10 µM (in vitro): 0.2 ×10⁻⁶ cm/s |
| CCCCCc1ccc(-c2nc(C)c(/C(C)=N/NC(=N)N)s2)cc1 [1d] | bactericidal | within two hours | – |
| CCCCc1ccc(-c2nc(C)c(/C(C)=N/NC(=N)N)s2)cc1 [1a] | bactericidal | within two hours | metabolism on removing the cofactor NADPH [1]: significantly reduced; concentration inhibiting growth (MIC), range over MRSA strains [2]: 1.4 to 5.5 µg/mL; Papp, A to B direction (Caco-2 cells): very limited permeability |
| CN[C@H](CC(C)C)C(=O)N[C@H]1C(=O)N[C@@H](CC(N)=O)C(=O)N[C@H]2C(=O)N[C@H]3C(=O)N[C@H](C(=O)N[C@H](C(=O)O)c4cc(O)cc(O)c4-c4cc3ccc4O)[C@H](O)c3ccc(c(Cl)c3)Oc3cc2cc(c3O[C@@H]2O[C@H](CO)[C@@H](O)[C@H](O)[C@H]2O[C@H]2C[C@](C)(N)[C@H](O)[C@H](C)O2)Oc2ccc(cc2Cl)[C@H]1O [VAN, vancomycin, reference compound] | – | – | reduction of CFU by 3-log10 (MRSA (USA300); within a 12-hour window): not able to reduce the number of CFU by 3-log10 |
